Assay results published in ChEMBL document CHEMBL4308845, “Allosteric Activation of Striatal-Enriched Protein Tyrosine Phosphatase (STEP, PTPN5) by a Fragment-like Molecule” (J Med Chem, 2019).
Active and inactive are the calls of the source. No cut-off for these calls is given here.

Columns and labels:
[1] = target: T1, Tyrosine-protein phosphatase non-receptor type 5 (Homo sapiens) (UniProt P54829); test: Binding affinity to human 15N-labeled STEP PTP domain (281 to 563 residues) expressed in Escherichia coli OD2 assessed as induction of chemical perturbation at 500 uM by 1H,15N TROSY NMR spectral analysis
T1 sequence (whole entry): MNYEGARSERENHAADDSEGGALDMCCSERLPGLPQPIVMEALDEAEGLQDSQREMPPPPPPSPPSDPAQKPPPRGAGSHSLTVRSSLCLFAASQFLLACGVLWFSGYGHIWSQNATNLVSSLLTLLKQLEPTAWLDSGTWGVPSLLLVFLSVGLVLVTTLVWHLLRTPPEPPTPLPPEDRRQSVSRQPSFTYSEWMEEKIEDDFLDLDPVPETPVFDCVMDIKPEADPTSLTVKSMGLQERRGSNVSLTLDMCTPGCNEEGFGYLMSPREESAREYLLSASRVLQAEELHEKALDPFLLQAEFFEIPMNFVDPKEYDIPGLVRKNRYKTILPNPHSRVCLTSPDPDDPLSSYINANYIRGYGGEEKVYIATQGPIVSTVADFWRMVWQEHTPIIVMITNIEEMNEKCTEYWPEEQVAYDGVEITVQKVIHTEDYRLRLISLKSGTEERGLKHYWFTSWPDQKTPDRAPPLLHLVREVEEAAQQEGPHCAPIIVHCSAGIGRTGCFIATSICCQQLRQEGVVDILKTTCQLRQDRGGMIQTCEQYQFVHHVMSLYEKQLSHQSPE
Method in brief: (§1)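 40 μM 15N-labelled STEP PTP domain in 20 mM Tris-d11, 100 mM NaCl, 1 mM TCEP, pH 7.4, 8% D2O, 1% DMSO-d6, 298 K. TROSY spectra used 192 transients and 64 indirect points. Binders were called by manual comparison with the protein-only reference spectrum.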

Homo sapiens [2] = species: Homo sapiens; test: Binding affinity to human STEP46 (197 to 565 residues) expressed in Escherichia coli BL21(DE3) at 250 uM by STD-NMR method
Method in brief: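 Saturation was 3 s Gaussian pulse train, on-resonance −0.2 ppm, off-resonance 60 ppm. A 30 ms spin-lock suppressed protein signal, and the difference spectrum was taken.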

Homo sapiens [3] = species: Homo sapiens; test: Binding affinity to human STEP46 (197 to 565 residues) expressed in Escherichia coli BL21(DE3) at 500 uM by SYPRO Orange dye based DSF
Method in brief: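 Final mix was 5 μM STEP46, 25× SYPRO Orange, 500 μM fragment, 1% DMSO in 20 mM HEPES pH 7.5, 50 mM NaCl, 1 mM TCEP, in duplicate. Samples were heated 25→95 °C at 1 °C/min, read every 0.5 °C. Tm was taken from the first-derivative minimum. ΔTm ≥0.5 °C versus DMSO counted as a hit.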

Homo sapiens [4] = species: Homo sapiens; test: Binding affinity to human STEP46 (197 to 565 residues) expressed in Escherichia coli BL21(DE3) by MST method
[5] = target: Tyrosine-protein phosphatase non-receptor type 5 (Homo sapiens) (UniProt P54829); test: Binding affinity to human 15N-labeled STEP PTP domain (281 to 563 residues) expressed in Escherichia coli OD2 assessed as induction of chemical perturbation at 2 mM by 1H,15N TROSY NMR spectral analysis; method in brief: as §1
[6] = compound: N=C(N)Nc1cc(C2CCNCC2)cc(C(F)(F)F)c1; test: Activation of human STEP PTP domain (281 to 563 residues) expressed in Escherichia coli BL21(DE3) assessed as Km for substrate at 500 uM using pFyn peptide substrate after 60 mins by RapidFire MS/MS assay (reference value: 60.8 +/- 7.9 uM)
[7] = compound: N=C(N)Nc1cc(C2CCNCC2)cc(C(F)(F)F)c1; test: Activation of human STEP PTP domain (281 to 563 residues) expressed in Escherichia coli BL21(DE3) assessed as Kcat at 500 uM using pFyn peptide substrate after 60 mins by RapidFire MS/MS assay (reference value: 0.024 +/- 0.002 /s)

Molecule: CC(N)Cc1cccc(C(F)(F)F)c1 (stereo not given)
- Activity [1]: inactive

Molecule: CC(N)Cc1cc(O)cc(C(F)(F)F)c1 (stereo not given)
- Activity [1]: > 5 mM
- Activity (Homo sapiens [2]): Active
- Activity (Homo sapiens [3]): Active
- Activity (Homo sapiens [4]): Active

Molecule: SODIUM ORTHOVANAD
- Activity [5]: Active

Molecule: N=C(N)Nc1cccc(C(F)(F)F)c1
- Activity [1]: Active

Molecule: CC(N)Cc1cc(N)cc(C(F)(F)F)c1 (stereo not given)
- Activity [1]: inactive

B1: Tyrosine-protein phosphatase non-receptor type 5 (Homo sapiens), P54829 (protein)
chain: T1 sequence (whole entry)
- Km [6]: 65.4 µM
- kcat [7]: 0.042 s⁻¹
